From BindingDB's records for doi:10.1016/j.ejmech.2016.09.032 (China Pharmaceutical University, 2017)

Tests used:
[1] = biological target: T1, Integrin alpha-IIb/beta-3 (Homo sapiens, UniProt P08514+P05106); experiment: Antagonist activity at GP2b/GP3a receptor in human platelet rich plasma assessed as inhibition of ADP-induced platelet aggregation preincubated for 1 min followed by ADP addition by aggregometric method
Outline: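 Human PRP from apheresis platelets, PPP from centrifugation at 3000r/min for 10 min used as reference. Compound in saline or 0.2% aqueous DMSO added to PRP, incubated 1 min, then ADP 20 μM (per table footnotes; methods list 10 μM) added. Light transmission aggregometry at 37°C, maximal aggregation vs PPP. Inhibition relative to control aggregation ratio. IC50 from at least four concentrations.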

[2] = biological target: T1, Integrin alpha-IIb/beta-3; experiment: Antagonist activity at GP2b/GP3a receptor in human platelet rich plasma assessed as inhibition of collagen-induced platelet aggregation preincubated for 1 min […] by aggregometric method
Outline: (§1)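 Aggregometry at 37°C in human apheresis PRP, PPP as reference. Compound in saline or 0.2% aqueous DMSO preincubated 1 min before inducer: collagen 1 μg/ml, thrombin 0.26 U/ml or U46619 2 μM (figure and table values; methods state 9 μg/ml, 1 U/ml, 6 μM). Percent inhibition vs control. IC50 from at least four concentrations, means of two to three dose-response curves.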

[3] = biological target: T1, Integrin alpha-IIb/beta-3; experiment: Antagonist activity at GP2b/GP3a receptor in human platelet rich plasma assessed as inhibition of U46619-induced platelet aggregation preincubated for 1 min […] by aggregometric method; outline: as §1
[4] = biological target: T1, Integrin alpha-IIb/beta-3; experiment: Antagonist activity at GP2b/GP3a receptor in human platelet rich plasma assessed as inhibition of thrombin-induced platelet aggregation preincubated for 1 min […] by aggregometric method; outline: as §1

T1 sequence (P05106 27-788 limits assumed): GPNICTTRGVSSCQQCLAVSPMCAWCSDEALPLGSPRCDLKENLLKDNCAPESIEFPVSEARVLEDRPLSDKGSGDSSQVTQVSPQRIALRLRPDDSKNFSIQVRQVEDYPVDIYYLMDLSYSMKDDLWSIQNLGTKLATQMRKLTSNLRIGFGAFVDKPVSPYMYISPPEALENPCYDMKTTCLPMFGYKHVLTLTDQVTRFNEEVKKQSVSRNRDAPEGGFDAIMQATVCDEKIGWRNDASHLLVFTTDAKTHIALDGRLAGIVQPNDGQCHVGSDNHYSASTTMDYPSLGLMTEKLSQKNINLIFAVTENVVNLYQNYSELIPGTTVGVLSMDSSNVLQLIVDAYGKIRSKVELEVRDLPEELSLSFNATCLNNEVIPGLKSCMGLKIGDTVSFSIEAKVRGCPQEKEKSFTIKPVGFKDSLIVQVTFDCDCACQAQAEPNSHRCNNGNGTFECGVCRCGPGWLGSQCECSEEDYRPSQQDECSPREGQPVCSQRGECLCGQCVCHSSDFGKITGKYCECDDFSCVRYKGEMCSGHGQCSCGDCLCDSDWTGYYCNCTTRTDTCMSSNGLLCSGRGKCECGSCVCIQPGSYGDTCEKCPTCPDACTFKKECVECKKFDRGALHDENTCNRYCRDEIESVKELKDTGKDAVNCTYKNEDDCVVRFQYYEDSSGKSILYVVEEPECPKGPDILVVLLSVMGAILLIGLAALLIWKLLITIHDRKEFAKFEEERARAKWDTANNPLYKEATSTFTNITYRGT
T1 sequence (P08514 32-887 limits assumed): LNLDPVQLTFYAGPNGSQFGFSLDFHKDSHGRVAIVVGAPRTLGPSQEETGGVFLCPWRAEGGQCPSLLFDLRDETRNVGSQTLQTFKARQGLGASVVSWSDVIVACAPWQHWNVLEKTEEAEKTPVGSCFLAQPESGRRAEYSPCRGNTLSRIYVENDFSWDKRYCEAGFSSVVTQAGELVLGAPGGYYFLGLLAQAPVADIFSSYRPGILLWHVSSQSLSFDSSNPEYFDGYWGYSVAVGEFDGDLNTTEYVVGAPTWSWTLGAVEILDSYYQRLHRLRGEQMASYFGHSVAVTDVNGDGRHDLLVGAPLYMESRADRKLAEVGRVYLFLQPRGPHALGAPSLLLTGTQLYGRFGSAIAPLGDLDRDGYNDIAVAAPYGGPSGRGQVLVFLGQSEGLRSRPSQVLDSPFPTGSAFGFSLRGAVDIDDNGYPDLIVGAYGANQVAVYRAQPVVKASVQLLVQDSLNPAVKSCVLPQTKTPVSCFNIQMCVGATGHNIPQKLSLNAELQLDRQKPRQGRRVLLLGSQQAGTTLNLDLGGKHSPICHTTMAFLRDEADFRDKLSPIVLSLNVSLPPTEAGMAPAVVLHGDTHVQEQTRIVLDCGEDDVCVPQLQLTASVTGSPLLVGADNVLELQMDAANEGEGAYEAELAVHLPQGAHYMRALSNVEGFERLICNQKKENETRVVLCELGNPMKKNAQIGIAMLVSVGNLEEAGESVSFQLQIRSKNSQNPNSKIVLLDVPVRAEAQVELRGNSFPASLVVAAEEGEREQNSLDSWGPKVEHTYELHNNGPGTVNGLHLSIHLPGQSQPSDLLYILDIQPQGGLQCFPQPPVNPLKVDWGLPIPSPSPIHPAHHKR
T1 sequence (P08514 891-1039 limits assumed): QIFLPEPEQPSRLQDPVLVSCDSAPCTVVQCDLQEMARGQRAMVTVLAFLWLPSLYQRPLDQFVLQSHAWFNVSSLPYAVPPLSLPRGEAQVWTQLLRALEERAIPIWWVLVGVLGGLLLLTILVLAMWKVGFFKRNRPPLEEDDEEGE

| IC50 [1] [µM] | Structure (SMILES) | further results |
| --- | --- | --- |
| 0.18 | O=C(O)C(Cc1ccc2cc(OCCCN3CCNCC3)ccc2c1)NS(=O)(=O)c1ccccc1 (centres undefined) | IC50 [2]: 1.32 µM; IC50 [3]: 1.01 µM; IC50 [4]: 0.53 µM |
| 0.2 | O=C(O)C(Cc1ccc2cc(OCCCN3CCNCC3)ccc2c1)NS(=O)(=O)c1ccc([N+](=O)[O-])cc1 (centres undefined) |  |
| 12.8 | O=C(O)C(Cc1ccc2cc(OCCN3CCNCC3)ccc2c1)NS(=O)(=O)c1ccc(Br)cc1 (centres undefined) |  |
| 1.65 | COc1ccc(S(=O)(=O)NC(Cc2ccc3cc(OCCCN4CCNCC4)ccc3c2)C(=O)O)cc1 (centres undefined) |  |
| 0.28 | O=C(O)C(Cc1ccc2cc(OCCCN3CCNCC3)ccc2c1)NS(=O)(=O)c1ccc(F)cc1 (centres undefined) |  |
| > 100 | O=C(O)C(Cc1ccc2cc(OCCCC3CCNCC3)ccc2c1)NS(=O)(=O)c1ccc(Br)cc1 (centres undefined) |  |
| 18.8 | O=C(O)C(Cc1ccc2cc(OCCCCN3CCNCC3)ccc2c1)NS(=O)(=O)c1ccc(Br)cc1 (centres undefined) |  |
| 0.37 | O=C(O)C(Cc1ccc2cc(OCCCN3CCNCC3)ccc2c1)NS(=O)(=O)c1ccc(Br)cc1 (centres undefined) |  |

The remaining lines, values behind:

| Structure (SMILES) | IC50 [1] [µM] | further results |
| --- | --- | --- |
| CCCC(=O)NC(Cc1ccc2cc(OCCCN3CCNCC3)ccc2c1)C(=O)O (centres undefined) | 5.4 |  |
| N=C(N)c1ccc(COc2ccc3cc(CC(NC(=O)c4ccc([N+](=O)[O-])cc4)C(=O)O)ccc3c2)cc1 (centres undefined) | 2.1 |  |
| O=C(NC(Cc1ccc2cc(OCCCN3CCNCC3)ccc2c1)C(=O)O)c1cc(Cl)cc(Cl)c1 (centres undefined) | 24.6 |  |
| O=C(NC(Cc1ccc2cc(OCCCN3CCNCC3)ccc2c1)C(=O)O)c1ccc([N+](=O)[O-])cc1 (centres undefined) | 3.4 |  |
| N=C(N)c1ccc(COc2ccc3cc(CC(NS(=O)(=O)c4ccccc4)C(=O)O)ccc3c2)cc1 (centres undefined) | 0.84 | IC50 [2]: 27.7 µM; IC50 [3]: 23.6 µM; IC50 [4]: 22.9 µM |
| CCCCS(=O)(=O)NC(Cc1ccc2cc(OCc3ccc(C(=N)N)cc3)ccc2c1)C(=O)O (centres undefined) | 3.29 |  |
| Cc1ccc(S(=O)(=O)NC(Cc2ccc3cc(OCc4ccc(C(=N)N)cc4)ccc3c2)C(=O)O)cc1 (centres undefined) | 4.01 |  |
| COc1ccc(C(=O)NC(Cc2ccc3cc(OCCCN4CCNCC4)ccc3c2)C(=O)O)cc1 (centres undefined) | 12.7 |  |
| O=C(NC(Cc1ccc2cc(OCCCN3CCNCC3)ccc2c1)C(=O)O)c1cccc(F)c1 (centres undefined) | 6.38 |  |
| O=C(NC(Cc1ccc2cc(OCCCN3CCNCC3)ccc2c1)C(=O)O)c1ccccc1 (centres undefined) | 7.9 |  |
| O=C(O)C(Cc1ccc2cc(OCCC3CCNCC3)ccc2c1)NS(=O)(=O)c1ccc(Br)cc1 (centres undefined) | > 100 |  |
| CCCCS(=O)(=O)NC(Cc1ccc2cc(OCCCN3CCNCC3)ccc2c1)C(=O)O (centres undefined) | 0.52 |  |
| CCCC(=O)NC(Cc1ccc2cc(OCc3ccc(C(=N)N)cc3)ccc2c1)C(=O)O (centres undefined) | 1.08 |  |
| O=C(O)C(Cc1ccc2cc(OCC3CCNCC3)ccc2c1)NS(=O)(=O)c1ccc(Br)cc1 (centres undefined) | > 100 |  |
| O=C(NC(Cc1ccc2cc(OCCCN3CCNCC3)ccc2c1)C(=O)O)c1ccc(F)cc1 (centres undefined) | 7.6 |  |
